Assay outcomes from PubChem.
The list is not random: actives were taken first. Their share in the collection is about 2.2%.
FGF22 binding = binders of recombinant human FGF22 by thermal shift. Q9HCT0. SYPRO orange fluorescence; percent of sucrose octasulfate shift, DMSO zero. activity (Tm shift, normalised), % at 9.99 µM. hit rate 1.5% among 340,000;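 active means mean Tm shift, scaled 0 neutral to 100 positive control, at about 1.3% or above, every replicate too, limit read from the data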
miR-122 sensor = miR-122 inhibition in Huh7 cells; hit rate 0.3% among 340,000; activation (reporter increase), % at 12.5 µM; Huh7 miR-122 Renilla luciferase sensor, 48 h; neutral wells = 0, positive control = 100;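 active means mean replicate activation score at least 90 and every replicate individually at or above 90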;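 further: higher luciferase means less miR-122 activity so hits act as miR-122 inhibitors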
697 NFkB inh = lowers PMA/ionomycin-induced NF-kB signal in 697 B cells; 697 B-cell NF-kB luciferase reporter, 16 h; inhibition, % at 4 µM; hit rate 0.33% among 330,000; AID 435022; in the data active means inhibition above about 35%
Jurkat NFkB inh = inhibitors of the PMA/ionomycin-induced NF-kB reporter in Jurkat cells; PMA/ionomycin-induced NF-kB luciferase reporter, luminescence; AID 435003; hit rate 0.53% among 330,000; inhibition, % at 4 µM; in the data active means inhibition above about 50%
NR2E3 ag-1 = activates human photoreceptor nuclear receptor NR2E3; Q9Y5X4; GST-NR2E3/biotin-RetCOR TR-FRET, 1536-well; inhibition of corepressor binding, % at 4.78 µM; hit rate 0.12% among 320,000; AID 2300;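 active means percent inhibition above the cutoff of mean plus 3 SD of all tested compounds, set per screening campaign, cut at about 20% in these data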;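 further: 0% = DMSO wells and 100% = biotin wells as full block of FRET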
Target sequence (Q9Y5X4 whole entry, looked up): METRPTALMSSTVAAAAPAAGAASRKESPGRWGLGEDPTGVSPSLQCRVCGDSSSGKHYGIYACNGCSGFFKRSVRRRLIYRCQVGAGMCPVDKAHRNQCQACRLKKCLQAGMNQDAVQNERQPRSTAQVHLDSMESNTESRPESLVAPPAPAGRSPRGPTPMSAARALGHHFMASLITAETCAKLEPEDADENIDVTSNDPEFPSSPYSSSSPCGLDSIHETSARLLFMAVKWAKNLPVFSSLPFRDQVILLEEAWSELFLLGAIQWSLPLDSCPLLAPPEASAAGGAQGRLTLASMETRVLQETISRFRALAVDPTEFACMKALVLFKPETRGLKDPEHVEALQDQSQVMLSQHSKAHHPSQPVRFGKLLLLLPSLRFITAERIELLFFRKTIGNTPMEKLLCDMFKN
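System: GST-NR2E3 and biotin-RetCOR proteins; probe or stimulus: 7 nM biotin-RetCOR; doses: compound at 4.8 µM, single dose; schedule: Compound–protein incubation for 5 h at 4 °C; detection: time-resolved FRET; read-out: percent inhibition; controls: biotin wells as high control, 0.6% DMSO wells as low control; format: 1536-well plates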
NR2E3 ag-2 = activates human NR2E3 receptor; hit rate 0.35% among 360,000; Q9Y5X4; AID 602229; inhibition of corepressor binding, % at 3.98 µM; CHO-S Gal4-NCOR/VP16-NR2E3 two-hybrid, luciferase;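 active means inhibition above the mean of all tested compounds plus 3 SD, cut at about 70% in these data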;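 further: 0% = DMSO with NR2E3 transfected cells and 100% = cells lacking NR2E3 construct; higher means lower luciferase signal from less NR2E3 corepressor binding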
697 NFkB conf = lowers PMA/ionomycin-induced NF-kB signal in 697 B cells | shares compounds with 697 NFkB inh | 697 B-cell NF-kB luciferase, 16 h | inhibition, % at 4 µM | hit rate 35% among 2,000; in the data active means inhibition mostly above about 28%, no sharp cut-off; inactive means mostly below about 22%
Starred values were filed as active, the others as inactive; [ ] = remark or other dose.

CCC(=O)Nc1cc2nn(-c3ccc(OC)cc3)nc2cc1C was read as miR-122 sensor 1, 697 NFkB inh -269, Jurkat NFkB inh -59, NR2E3 ag-1 1, NR2E3 ag-2 -120 and 697 NFkB conf -212.
CS(=O)(=O)c1ccc(-n2nnc3ccccc32)c([N+](=O)[O-])c1 was read as FGF22 binding 0, miR-122 sensor 2, 697 NFkB inh 12, Jurkat NFkB inh 3, NR2E3 ag-1 0 and NR2E3 ag-2 -29.
Screening CSC1CCCCC1(O)CSc1nc2c(cc1C#N)CCCC2 (centres undefined) returned 697 NFkB inh 40*, Jurkat NFkB inh -12, NR2E3 ag-1 -1, NR2E3 ag-2 14 and 697 NFkB conf 48*.
For COC(=O)c1cc2sccc2n1Cc1nc(-c2ccc(OC)cc2)oc1C the results were miR-122 sensor 0, 697 NFkB inh -14, Jurkat NFkB inh -19, NR2E3 ag-1 -2 and NR2E3 ag-2 -11.
`CC(C)(C)c1ccc(-c2nnc(SCC(=O)NC3CC3)o2)cc1` gave FGF22 binding 0, miR-122 sensor -5, 697 NFkB inh 57*, Jurkat NFkB inh -78, NR2E3 ag-1 4, NR2E3 ag-2 37 and 697 NFkB conf 39*.
For CCCC(=O)N1CCC2(CC1)CN(S(=O)(=O)c1ccc(C)cc1)[C@H](CO)c1[nH]c3cc(OC)ccc3c12 the results were FGF22 binding 0.
`C[C@@H]1CN([C@H](C)CO)C(=O)c2cc(C#Cc3ccccn3)cnc2O[C@@H]1CN(C)C(=O)c1cnccn1` gave FGF22 binding 0 and miR-122 sensor -2[16.7 µM].
Screening COc1ccc(Nc2nnc(-c3ccc(O)cc3)c3ccccc23)cc1C(N)=O returned FGF22 binding 0, 697 NFkB inh 39*, Jurkat NFkB inh -3, NR2E3 ag-1 -4, NR2E3 ag-2 9 and 697 NFkB conf 23.
For O=C/C=C/c1ccc(/C=C/c2ccccc2)cc1 the results were FGF22 binding 0.
For CNC(=O)C[C@@H]1CC[C@H]2[C@@H](COc3ccc(NC(=O)Nc4ccccc4)cc3C(=O)N2C)O1 the results were FGF22 binding 0 and miR-122 sensor 7[16.7 µM].
For Cc1cc(C(=O)OC2CCOC2=O)c2ccccc2n1 (centres undefined) the results were miR-122 sensor 0, 697 NFkB inh 9, Jurkat NFkB inh 5, NR2E3 ag-1 0 and NR2E3 ag-2 27.
Screening COc1ccc(NS(=O)(=O)c2cc(NC(=O)Cc3c(F)cccc3Cl)ccc2OC)cc1 returned FGF22 binding 0, miR-122 sensor inconclusive, 697 NFkB inh 11, Jurkat NFkB inh 2, NR2E3 ag-1 3 and NR2E3 ag-2 -15.
Oc1cccc(-c2nc3ccccc3s2)c1 was read as miR-122 sensor 3, 697 NFkB inh -259, Jurkat NFkB inh -148, NR2E3 ag-1 4, NR2E3 ag-2 -84 and 697 NFkB conf -247.
`CC1=[N+](C)N(c2ccccc2)C(=O)C1N=Cc1ccccc1Cl` (centres undefined) gave FGF22 binding 0, 697 NFkB inh -6, Jurkat NFkB inh -25, NR2E3 ag-1 4 and NR2E3 ag-2 -11.
CCOC(=O)C1=C(NC(=S)NC(=O)c2ccccc2)c2ccccc2CC1C(C)C (centres undefined) was read as miR-122 sensor -1, 697 NFkB inh inactive, Jurkat NFkB inh -29, NR2E3 ag-1 0, NR2E3 ag-2 6 and 697 NFkB conf inactive.
Screening CN(NC(=O)c1ccc(Cl)cc1)c1nc(-c2ccccc2)nnc1C(F)(F)F returned miR-122 sensor -3, 697 NFkB inh 3, Jurkat NFkB inh -2, NR2E3 ag-1 5 and NR2E3 ag-2 -21.
Screening O=C1c2ccccc2C(=O)N1CSc1ncccn1 returned miR-122 sensor -10, 697 NFkB inh 36*, Jurkat NFkB inh -7, NR2E3 ag-1 1, NR2E3 ag-2 -15 and 697 NFkB conf -9.
